Measured values: ChEMBL document CHEMBL1139646, “Sialyl Lewis(x) analogs based on a quinic acid scaffold as the fucose mimic” (Bioorg Med Chem Lett, 2005)
The source made the active and inactive calls. The rule behind the calls is not given here.

Columns and labels:
Type in all cases: cell-based
[1] = target: T1, E-selectin (Homo sapiens, UniProt P16581); test: Inhibition of HL-60 cell adhesion to recombinant human Selectin E
T1 sequence (P16581 whole entry): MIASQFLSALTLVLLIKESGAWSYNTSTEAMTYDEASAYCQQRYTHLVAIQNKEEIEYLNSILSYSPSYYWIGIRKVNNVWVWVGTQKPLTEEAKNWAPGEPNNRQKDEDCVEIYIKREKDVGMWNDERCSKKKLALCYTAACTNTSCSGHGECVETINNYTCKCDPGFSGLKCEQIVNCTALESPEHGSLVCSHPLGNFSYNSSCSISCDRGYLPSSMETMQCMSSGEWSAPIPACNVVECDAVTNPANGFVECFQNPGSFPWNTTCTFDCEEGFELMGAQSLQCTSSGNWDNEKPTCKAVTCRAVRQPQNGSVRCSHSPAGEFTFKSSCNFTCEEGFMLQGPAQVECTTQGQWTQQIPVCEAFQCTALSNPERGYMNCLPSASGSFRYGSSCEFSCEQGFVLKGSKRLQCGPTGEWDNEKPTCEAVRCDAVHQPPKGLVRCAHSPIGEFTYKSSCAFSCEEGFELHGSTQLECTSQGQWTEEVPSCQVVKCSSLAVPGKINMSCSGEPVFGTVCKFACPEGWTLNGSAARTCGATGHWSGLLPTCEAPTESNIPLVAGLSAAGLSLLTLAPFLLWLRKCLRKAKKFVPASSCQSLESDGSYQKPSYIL
How it was run: (§1)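 Recombinant human E- or P-selectin was coated in DPBS at 3 µg/mL (150 ng per well) for 3 h and blocked 1 h with DPBS/1% BSA. Inhibitor, diluted from 10 mM DPBS stock into Hanks'/20 mM Hepes pH 7.2–7.4/0.2% glucose/1% BSA, was added with 10^5 HL-60 cells for 15 min at room temperature, then washed with CaCl2-containing buffer. Bound cells were lysed and myeloperoxidase was read with o-phenylenediamine/H2O2 for 1 h at A492. Percent inhibition is relative to the no-inhibitor control.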

[2] = target: T2, P-selectin (Homo sapiens, UniProt P16109); test: Inhibition of HL-60 cell adhesion to recombinant human Selectin P; how it was run: as §1
T2 sequence (P16109 whole entry): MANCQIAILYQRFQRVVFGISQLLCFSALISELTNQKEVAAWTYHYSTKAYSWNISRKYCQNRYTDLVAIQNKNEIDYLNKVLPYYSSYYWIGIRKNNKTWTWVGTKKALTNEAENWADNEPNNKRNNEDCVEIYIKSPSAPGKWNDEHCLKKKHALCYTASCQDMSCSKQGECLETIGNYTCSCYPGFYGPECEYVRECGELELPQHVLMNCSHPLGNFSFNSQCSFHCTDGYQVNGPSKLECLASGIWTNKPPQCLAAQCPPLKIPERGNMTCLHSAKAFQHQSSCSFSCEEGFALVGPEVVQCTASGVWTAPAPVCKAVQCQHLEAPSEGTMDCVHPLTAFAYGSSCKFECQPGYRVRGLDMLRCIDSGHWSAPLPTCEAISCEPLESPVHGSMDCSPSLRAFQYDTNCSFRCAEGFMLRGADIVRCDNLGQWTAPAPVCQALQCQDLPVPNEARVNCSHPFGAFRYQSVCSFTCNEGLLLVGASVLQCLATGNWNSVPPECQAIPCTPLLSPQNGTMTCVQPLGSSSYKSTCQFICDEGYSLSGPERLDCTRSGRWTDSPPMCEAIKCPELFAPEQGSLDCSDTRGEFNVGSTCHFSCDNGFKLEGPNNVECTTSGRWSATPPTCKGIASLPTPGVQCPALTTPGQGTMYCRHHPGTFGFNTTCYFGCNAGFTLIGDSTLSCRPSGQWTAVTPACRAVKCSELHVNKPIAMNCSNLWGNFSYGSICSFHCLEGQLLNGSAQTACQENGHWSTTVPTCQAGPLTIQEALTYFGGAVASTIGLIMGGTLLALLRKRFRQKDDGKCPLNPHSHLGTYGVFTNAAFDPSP

[3] = target: T3, E-selectin (Homo sapiens) (UniProt P16581); test: Inhibition of HL-60 cell adhesion to recombinant human Selectin E at 50 mM; how it was run: as §1
T3 sequence (whole entry): T1 sequence (P16581 whole entry)

[4] = target: T4, P-selectin (Homo sapiens) (UniProt P16109); test: Inhibition of HL-60 cell adhesion to recombinant human Selectin P at 50 mM
T4 sequence (whole entry): T2 sequence (P16109 whole entry)

[5] = target: T2, P-selectin; test: Inhibition of HL-60 cell adhesion to recombinant human Selectin P; Not active up to 100 mM; how it was run: as §1
[6] = target: T3, E-selectin (Homo sapiens); test: Inhibition of HL-60 cell adhesion to recombinant human Selectin E at 50 mM; Not active up to 100 mM; how it was run: as §1
[7] = target: T4, P-selectin (Homo sapiens); test: Inhibition of HL-60 cell adhesion to recombinant human Selectin P at 50 mM; Not active up to 100 mM; how it was run: as §1

Structure (SMILES) | IC50 ([1]; read-out: IC50) [mM] | IC50 [2] [mM] | inhibition [3] [%] | inhibition [4] [%] | IC50 ([1]; hl-60) | IC50 [5] | inhibition [6] | inhibition [7]
O=C(O)[C@]1(O)C[C@@H](O)[C@@H](O)[C@H](O)C1 [QUINIC ACID] |  |  |  |  | Not Active | Not Active | inactive | inactive
CCC(C)[C@H](NC(=O)[C@]1(O)C[C@@H](O)[C@@H](O)[C@H](O)C1)C(=O)O (some centres not stated) | > 50 | 19 | 44 | 92 |  |  |  | 
C[C@H](NC(=O)[C@]1(O)C[C@@H](O)[C@@H](O)[C@H](O)C1)C(=O)O | > 50 | > 50 | 30 | 8 |  |  |  | 
O=C(O)[C@H](CO)NC(=O)[C@]1(O)C[C@@H](O)[C@@H](O)[C@H](O)C1 | > 50 | 19.5 | 46 | 88 |  |  |  | 

Other lines, results leading:

IC50 ([1]; read-out: IC50) [mM] | IC50 [2] [mM] | inhibition [3] [%] | inhibition [4] [%] | IC50 ([1]; hl-60) | IC50 [5] | inhibition [6] | inhibition [7] | Structure (SMILES)
> 50 | > 50 | 38 | 38 |  |  |  |  | O=C(O)CNC(=O)[C@]1(O)C[C@@H](O)[C@@H](O)[C@H](O)C1
> 50 | > 50 | 31 | 14 |  |  |  |  | O=C(O)CCCCCNC(=O)[C@]1(O)C[C@@H](O)[C@@H](O)[C@H](O)C1
> 50 | 21 | 43 | 86 |  |  |  |  | O=C(O)CC[C@H](NC(=O)[C@]1(O)C[C@@H](O)[C@@H](O)[C@H](O)C1)C(=O)O
> 50 | 40 | 40 | 83 |  |  |  |  | O=C(O)CCCNC(=O)[C@]1(O)C[C@@H](O)[C@@H](O)[C@H](O)C1
